In one assay the test system is Aspergillus fumigatus. In words: In vitro antifungal activity against Aspergillus fumigatus. In kind it is functional. A digest of the protocol: (§1)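 Fungal growth-inhibition screen (Godefroi method) against dermatophytes, yeasts, moulds and other fungi. The value is the lowest concentration (µg/mL) giving total inhibition of growth, tested up to 100 µg/mL.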
The next assay has as its system Candida albicans. In words: In vitro antifungal activity against Candida albicans. It counts as functional. In a few lines: as §1
The next assay has as its system Candida tropicalis. Briefly: In vitro antifungal activity against Candida tropicalis. In kind it is functional. In a few lines:
as §1

For a further assay, the system named is Cryptococcus neoformans. In words: In vitro antifungal activity against Cryptococcus neoformans. It counts as functional. In a few lines:
as §1

The next assay deals with Microsporum canis. Briefly: In vitro antifungal activity against Microsporum canis. In kind it is functional. A digest of the protocol: as §1
The nature of assay [1]: In vitro antifungal activity against Mucor sp. It counts as functional. A digest of the protocol:
as §1

Another assay concerns Phialophora verrucosa. Briefly: In vitro antifungal activity against Phialophora verrucosa. It counts as functional. A digest of the protocol:
as §1

The next assay deals with Saprolegnia. In words: In vitro antifungal activity against Saprolegnia sp. In kind it is functional. A digest of the protocol:
as §1

A further assay relates to Sporothrix schenckii. Briefly: In vitro antifungal activity against Sporothrix schenck ii. It counts as functional. A digest of the protocol:
as §1

For another assay, the system named is Trichophyton benhamiae. Briefly: In vitro antifungal activity against Trichophyton mentagrophytes. In kind it is functional, Arthroderma benhamiae. In a few lines:
as §1

For another assay, the system named is Trichophyton rubrum. In words: In vitro antifungal activity against Trichophyton rubrum. In kind it is functional. In a few lines: as §1
A short description of assay [2]: In vivo activity against microsporosis guinea pig, measured as the ratio of animals cured/animals infected (C/I) at dose 20 mg/kg; C/I = 2/2. It counts as functional.
A short description of assay [3]: In vivo activity against microsporosis guinea pig, measured as the ratio of animals cured/animals infected (C/I) at dose 10 mg/kg; C/I = 0/2. It counts as functional.
Assay [4] is described as follows: In vivo activity against vaginal candidoses in rats, measured as the ratio of animals cured/animals infected (C/I) at dose 2.5 mg/kg; C/I = 0/2. It counts as functional.
Assay [5] in a line: In vivo activity against vaginal candidoses in rats, measured as the ratio of animals cured/animals infected (C/I) at dose 10 mg/kg; C/I = 3/4. It counts as functional.

Here are results for one compound from ChEMBL document CHEMBL1122688, “Antimycotic azoles. 7. Synthesis and antifungal properties of a series of novel triazol-3-ones” (1984).

The structures appear in SMILES notation. A value given as a limit tells only on which side of the number the result lay.

For `Cc1nn(C)c(=O)n1-c1ccc(N2CCN(c3ccc(OC[C@@H]4COC(Cn5ccnc5)(c5ccc(Cl)cc5Cl)O4)cc3)CC2)cc1` (stereo not given in full), the Inhibition in the assay on Aspergillus fumigatus was 100 µg/mL; in the assay with Candida albicans it was 100 µg/mL; with Candida tropicalis, greater than 100 µg/mL; in the assay on Cryptococcus neoformans, greater than 100 µg/mL; with Microsporum canis, 100 µg/mL; in [1], greater than 100 µg/mL. Also, the Inhibition in the assay on Phialophora verrucosa is greater than 100 µg/mL; in the assay on Saprolegnia it was greater than 100 µg/mL; in the assay with Sporothrix schenckii it was greater than 100 µg/mL; with Trichophyton benhamiae it was 10 µg/mL; in the assay with Trichophyton rubrum, 100 µg/mL. Besides, the C/I ratio stood at 2 in assay [2], 0 in assay [3], 0 in assay [4] and 0.75 in assay [5].
